Tests used:
MT4 [1] = experiment: Tested for the cytotoxic concentration required to reduce the number of viable mock infected MT-4 cells; assay type: functional; conditions: Homo sapiens
How it was run: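 Mock-infected MT-4 cells (5 × 10^5/mL) in RPMI-1640 with 10% FCS were exposed to compound dilutions (100 to 0.006 µg/mL). Viable cells were counted by trypan blue at day 5; about 150-200 cells were counted in controls. CC50 is the concentration that reduces viable cell number by 50%.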

Homo sapiens [2] = organism: Homo sapiens; experiment: Inhibition of HIV-1Ba-L replication was measured after 14 days postvirus challenge by HIV-p24 ELISA at the dosage of 0.16 uM concentration in human macrophages; assay type: functional; conditions: 336 h
How it was run: (§1)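 Human monocyte/macrophages isolated by 5-day adherence to plastic (10^6 cells/well), >95% pure by esterase and Giemsa staining. Infected with 500 minimal infective doses/well of HIV-1/Ba-L. Compound added from 30 min before virus challenge. Virus excess removed at 48 h and medium renewed with compound. Virus production read by p24 ELISA at day 14. Data are the mean of two independent experiments.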

Homo sapiens [3] = organism: Homo sapiens; experiment: Inhibition of HIV-1Ba-L replication was measured after 14 days postvirus challenge by HIV-p24 ELISA at the dosage of 3.3 uM concentration in human macrophages; assay type: functional; conditions: 336 h; how it was run: as §1
MT4 [4] = experiment: Tested for the inhibitory activity of HIV-1 infected MT-4 cells; assay type: functional, cell-based; conditions: Homo sapiens
How it was run: (§2)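 MT-4 cells (5 × 10^5/mL) grown in RPMI-1640 with 10% FCS, 2 mM L-glutamine and 0.075% NaHCO3. Infected with HIV-1 or HIV-2 at 100 CCID50/mL and mixed with compound dilutions (100 to 0.006 µg/mL). After 5 days viable cells were counted by trypan blue staining. EC50 is the concentration that reduces viable-cell loss in infected cultures by 50%.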

CCRF-CEM [5] = experiment: Tested for the inhibitory activity of virus induced giant cell formation in HIV-1 infected CEM cells; assay type: functional, cell-based; conditions: Homo sapiens
CCRF-CEM [6] = experiment: Tested for the inhibitory activity of virus induced giant cell formation in HIV-2 infected CEM cells; assay type: functional, cell-based; conditions: Homo sapiens
Homo sapiens [7] = organism: Homo sapiens; experiment: Inhibition of HIV-1Ba-L replication was measured after 14 days postvirus challenge by HIV-p24 ELISA at the dosage of 0.033 uM concentration in human macrophages; assay type: functional; conditions: 336 h; how it was run: as §1
MT4 [8] = experiment: Tested for the ratio between CC50 (MT-4) to EC50 (MT-4); assay type: functional, Homo sapiens
Homo sapiens [9] = organism: Homo sapiens; experiment: Inhibition of HIV-1Ba-L replication was measured after 14 days postvirus challenge by HIV-p24 ELISA at the dosage of 0.8 uM concentration in human macrophages; assay type: functional; conditions: 336 h; how it was run: as §1
MT4 [10] = experiment: Tested for the inhibitory activity of HIV-2 infected MT-4 cells; assay type: functional, cell-based; conditions: Homo sapiens; how it was run: as §2
Homo sapiens [11] = organism: Homo sapiens; experiment: Inhibition of HIV-1Ba-L replication was measured after 14 days postvirus challenge by HIV-p24 ELISA at the dosage of 0.034 uM concentration in human macrophages; assay type: functional; conditions: 336 h; how it was run: as §1
Homo sapiens [12] = organism: Homo sapiens; experiment: Inhibition of HIV-1Ba-L replication was measured after 14 days postvirus challenge by HIV-p24 ELISA at the dosage of 3.4 uM concentration in human macrophages; assay type: functional; conditions: 336 h; how it was run: as §1
Homo sapiens [13] = organism: Homo sapiens; experiment: Inhibition of HIV-1Ba-L replication was measured after 14 days postvirus challenge by HIV-p24 ELISA at the dosage of 0.17 uM concentration in human macrophages; assay type: functional; conditions: 336 h; how it was run: as §1
Homo sapiens [14] = organism: Homo sapiens; experiment: Inhibition of HIV-1Ba-L replication was measured after 14 days postvirus challenge by HIV-p24 ELISA at the dosage of 0.85 uM concentration in human macrophages; assay type: functional; conditions: 336 h; how it was run: as §1

EC50 (CCRF-CEM [5]) [nM] | EC50 (CCRF-CEM [6]) [nM] | SMILES | CC50 (MT4 [1]) [nM] | inhibition at 0.16 µM (Homo sapiens [2]) [%] | inhibition at 3.3 µM (Homo sapiens [3]) [%] | EC50 (MT4 [4]) [nM] | inhibition at 0.033 µM (Homo sapiens [7]) [%] | Ratio (MT4 [8]) | inhibition at 0.8 µM (Homo sapiens [9]) [%] | EC50 (MT4 [10]) [nM] | inhibition at 0.034 µM (Homo sapiens [11]) [%] | inhibition at 3.4 µM (Homo sapiens [12]) [%] | inhibition at 0.17 µM (Homo sapiens [13]) [%] | inhibition at 0.85 µM (Homo sapiens [14]) [%]
120 | > 7000 | CN(C)C(=O)c1cnnn1[C@@H]1O[C@H](CO[Si](C)(C)C(C)(C)C)[C@@]2(OS(=O)(=O)C=C2N)[C@H]1O[Si](C)(C)C(C)(C)C | 20000 | 42 | > 99 | 60 | 0 | 335 | > 99 | > 30000 | – | – | – | –
540 | > 165000 | CCOC(=O)c1cn([C@@H]2O[C@H](CO[Si](C)(C)C(C)(C)C)[C@@]3(OS(=O)(=O)C=C3N)[C@H]2O[Si](C)(C)C(C)(C)C)nn1 | > 165000 | 20 | > 99 | 790 | 0 | >209 | 98 | ≥ 165000 | – | – | – | –
1300 | > 35000 | CCCc1cn([C@@H]2O[C@H](CO[Si](C)(C)C(C)(C)C)[C@@]3(OS(=O)(=O)C=C3N)[C@H]2O[Si](C)(C)C(C)(C)C)nn1 | > 170000 | – | – | 920 | – | >185 | – | > 170000 | 0 | 67 | 12 | 42
